Measurements from ChEMBL document CHEMBL3259678 (ACS Med Chem Lett, 2014).
pEC50, pIC50, pKi: −log10 of the molar value. Active and inactive are the calls of the source. The calls are words filed in the database; no cut-off is given here.

Key:
[1] = target: T1, Proteasome subunit beta type-8 (Homo sapiens) (UniProt P28062); assay: Inhibition of immunoproteasome-20S subunit beta5i in human PBMC assessed as substrate hydrolysis using suc-LLVY-AMC as substrate by fluorescence analysis; conditions: TDE = time-dependent effect
T1 sequence (whole entry): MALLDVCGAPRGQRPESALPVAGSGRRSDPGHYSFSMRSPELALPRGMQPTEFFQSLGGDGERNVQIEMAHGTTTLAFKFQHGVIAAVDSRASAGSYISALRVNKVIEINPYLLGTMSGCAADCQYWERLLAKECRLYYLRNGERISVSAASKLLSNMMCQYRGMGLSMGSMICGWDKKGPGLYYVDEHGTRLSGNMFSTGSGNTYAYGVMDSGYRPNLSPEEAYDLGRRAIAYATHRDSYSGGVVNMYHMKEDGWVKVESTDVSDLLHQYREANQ
Outline: (§1)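 Purified human i-20S preincubated with inhibitor for 15 min before suc-LLVY-AMC was added; inhibitor ranged from 9.8 nM to 100 μM. AMC fluorescence release read. IC50 from the concentration–response; where β2i/β1i inhibition exceeded 80% at 100 μM, IC50 was also determined.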

[2] = target: T2, Proteasome subunit beta type-8 (Homo sapiens, UniProt P28062); assay: (§2) Inhibition of immunoproteasome-20S subunit beta5i in human PBMC assessed as substrate hydrolysis using suc-LLVY-AMC as substrate measured for 120 mins by fluorescence analysis
T2 sequence (P28062 whole entry): T1 sequence (whole entry)

[3] = target: T1, Proteasome subunit beta type-8 (Homo sapiens); assay: as §2
[4] = target: T1, Proteasome subunit beta type-8 (Homo sapiens); assay: Ratio of Kinact to Ki for immunoproteasome-20S subunit beta5i in human PBMC using suc-LLVY-AMC as substrate measured for 120 mins by fluorescence analysis
Outline: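 Progress curves of hu i-20S suc-LLVY-AMC hydrolysis recorded at several inhibitor concentrations. kobs for each curve fitted to equation I. kobs plotted against inhibitor concentration and fitted hyperbolically (two-step mechanism) to give kinact/KI.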

Homo sapiens [5] = species: Homo sapiens; assay: Inhibition of constitutive proteasome 20S subunit beta5c in human RBC assessed as substrate hydrolysis using suc-LLVY-AMC as substrate measured for 120 mins by fluorescence analysis
Homo sapiens [6] = species: Homo sapiens; assay: Ratio of Kinact/Ki for immunoproteasome-20S subunit beta5i in human PBMC to Kinact/Ki for constitutive proteasome 20S subunit beta5c in human RBC
[7] = target: T2, Proteasome subunit beta type-8; assay: Inhibition of immunoproteasome-20S subunit beta5i in human PBMC assessed as substrate hydrolysis using suc-LLVY-AMC as substrate preincubated for 15 mins prior to substrate challenge measured for 120 mins by fluorescence analysis; outline: as §1
[8] = target: T1, Proteasome subunit beta type-8 (Homo sapiens); assay: Inhibition of immunoproteasome 20S subunit beta5i in human Karpas 1106p cells assessed as accumulation of polyubiquitinylated proteins at 2.5 to 25 uM after 4 hrs by western blot analysis; assay type: cell-based
Outline: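 Karpas 1106p cells treated with inhibitor at the indicated concentrations for 4 h at 37 °C. Polyubiquitinated proteins then detected by Western blot.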

[9] = target: T1, Proteasome subunit beta type-8 (Homo sapiens); assay: Inhibition of immunoproteasome 20S subunit beta5i in human Karpas 1106p cell extract at 1 uM
Outline: (§3)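 Cell-free extracts of Karpas 1106p cells incubated with inhibitor at various concentrations. β5i activity in the lysate then measured; reported as percent inhibition at each concentration.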

[10] = target: T1, Proteasome subunit beta type-8 (Homo sapiens); assay: Inhibition of immunoproteasome 20S subunit beta5i in human Karpas 1106p cell extract at 10 uM; outline: as §3
[11] = target: T1, Proteasome subunit beta type-8 (Homo sapiens); assay: Inhibition of immunoproteasome 20S subunit beta5i in human Karpas 1106p cell extract at 100 uM; outline: as §3
[12] = Half life of the compound in RPMI medium at 75 uM by UPLC/MS analysis; assay type: physicochemical
Outline: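 Stability measured in tissue culture medium; reported as t1/2 in minutes.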

26S proteasome = assay: Inhibition of chymotrypsin-like activity of 26S proteasome in intact human Karpas 1106p cells assessed as substrate hydrolysis using Suc-LLVY-(D)-aminoluciferin as substrate after 3 hrs by cell-based Proteasome-Glo assay
Outline: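 Intact Karpas 1106p cells, a human lymphoma line that expresses i-20S constitutively without IFN-γ or TNF-α stimulation. 26S proteasome activity read by cell-based Proteasome-Glo luminescence over a range of inhibitor concentrations. EC50 derived from the dose–response.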

[13] = target: T1, Proteasome subunit beta type-8 (Homo sapiens); conditions: 1 nM
[14] = target: T1, Proteasome subunit beta type-8 (Homo sapiens); conditions: 10 to 100 nM

SMILES | inhibition [1] | pKi [2] | Kinact [3] | Ratio [4] | Ratio (Homo sapiens [5]) | Ratio (Homo sapiens [6]) | pIC50 [7] | inhibition [8] | inhibition [9] | inhibition [10] | inhibition [11] | half-life at 75 µM [12] | pEC50 (26S proteasome) | inhibition [13] | inhibition [14]
O=c1oc(-c2ccccc2C(F)(F)F)ns1 | tde | 5.74 | 0.00033 s⁻¹ | 187 M⁻¹ s⁻¹ | 1.6 M⁻¹ s⁻¹ | 117 |  |  |  |  |  |  |  |  | 
CC(=O)N[C@@H](Cc1ccccc1)C(=O)Nc1ccc(-c2nsc(=O)o2)cc1 | tde | 6.28 | 0.0001 s⁻¹ | 193 M⁻¹ s⁻¹ | 0.13 M⁻¹ s⁻¹ | 1490 |  |  |  |  |  |  |  |  | 
CC(C)(C)OC(=O)Nc1ccc(-c2nsc(=O)o2)cc1 |  | 5.96 | 0.00037 s⁻¹ | 341 M⁻¹ s⁻¹ | 2.4 M⁻¹ s⁻¹ | 142 |  |  |  |  |  |  |  |  | 
O=c1oc(-c2cccc(-c3ccccc3)c2)ns1 | tde | 5.22 | 0.001 s⁻¹ | 168 M⁻¹ s⁻¹ | 0.4 M⁻¹ s⁻¹ | 420 |  |  |  |  |  |  |  |  | 
O=c1oc(-c2ccc3[nH]ccc3c2)ns1 | tde | 5.96 | 0.00026 s⁻¹ | 225 M⁻¹ s⁻¹ | 0.13 M⁻¹ s⁻¹ | 1730 |  |  |  |  |  |  |  |  | 
O=c1oc(-c2cc(O)c(O)c(O)c2)ns1 | tde | 5.77 | 0.00042 s⁻¹ | 239 M⁻¹ s⁻¹ | 1.4 M⁻¹ s⁻¹ | 171 |  |  |  |  |  |  |  |  | 
Cc1sc(-c2nsc(=O)o2)cc1[N+](=O)[O-] |  | 6.12 | 0.00077 s⁻¹ | 1010 M⁻¹ s⁻¹ | 10.1 M⁻¹ s⁻¹ | 100 | 6.66 |  |  |  |  |  |  |  | 
O=c1oc(-c2cccc([N+](=O)[O-])c2)ns1 | tde | 6.38 | 0.00038 s⁻¹ | 913 M⁻¹ s⁻¹ | 10.3 M⁻¹ s⁻¹ | 89 |  |  |  |  |  |  |  |  | 
O=c1oc(-c2ccccn2)ns1 |  | 5.70 | 0.00025 s⁻¹ | 129 M⁻¹ s⁻¹ | 0.2 M⁻¹ s⁻¹ | 645 |  |  |  |  |  |  |  |  | 
CC(=O)N[C@H](Cc1ccccc1)C(=O)Nc1ccc(-c2nsc(=O)o2)cc1 |  | 5.46 | 0.00053 s⁻¹ | 151 M⁻¹ s⁻¹ | 0.7 M⁻¹ s⁻¹ | 215 |  | Active | 40% | 65% | Active | 0.878 h | 4.81 |  | 
O=c1oc(-c2cccc(F)c2)ns1 |  |  |  | 20 M⁻¹ s⁻¹ | 13.2 M⁻¹ s⁻¹ | 1.5 |  |  |  |  |  |  |  |  | 
O=c1oc(-c2ccc(-c3ccccc3)cc2)ns1 |  | 5.85 | 0.00154 s⁻¹ | 1090 M⁻¹ s⁻¹ | 0.23 M⁻¹ s⁻¹ | 4750 |  |  |  |  |  |  |  |  | 
CC(=O)N[C@H](Cc1ccccc1)C(=O)Nc1cccc(-c2nsc(=O)o2)c1 |  |  |  | 6.6 M⁻¹ s⁻¹ | 0.34 M⁻¹ s⁻¹ | 19 |  |  |  |  |  |  |  |  | 
[N-]=[N+]=Nc1ccc(-c2nsc(=O)o2)cc1 | tde | 5.46 | 0.00092 s⁻¹ | 263 M⁻¹ s⁻¹ | 23.7 M⁻¹ s⁻¹ | 11 |  |  |  |  |  |  |  |  | 
O=c1oc(-c2ccccc2)ns1 | tde | 5.10 | 0.00093 s⁻¹ | 118 M⁻¹ s⁻¹ | 14.8 M⁻¹ s⁻¹ | 8 |  |  |  |  |  |  |  |  | 
CC(C)C[C@H](NC(=O)[C@H](Cc1ccccc1)NC(=O)c1cnccn1)B(O)O |  |  |  |  |  |  |  |  |  |  |  |  |  | 58% | 90%
O=c1oc(-c2cccc(CN3CCOCC3)c2)ns1 | tde | 5.92 | 0.00026 s⁻¹ | 214 M⁻¹ s⁻¹ | 2.3 M⁻¹ s⁻¹ | 93 |  |  |  |  |  |  |  |  | 
CC(=O)Nc1cccc(-c2nsc(=O)o2)c1 |  |  |  | 83 M⁻¹ s⁻¹ | 3.2 M⁻¹ s⁻¹ | 26 |  | Active | 60% | > 90% | Active | 1.36 h | 5.38 |  | 
